Experimental data published in ChEMBL document CHEMBL1629658, “A 10-year survey of antifungal susceptibility of candidemia isolates from intensive care unit patients in Greece” (2009).
In brackets after ≈: the same amount, converted by molar mass. Numbered stars: 1 amine (or outer) side, 2 acyl side, 3 side chain; on linkers, the order of the positions; unused ones are H or OH. Bridge positions count the residues as written; N and C are the ends. Square brackets hold non-standard residues; d marks the D form. Peptide text beside a SMILES is read from it. * marks the point of attachment. hTyr(3S-OH,4S-OH,3'-OSO3H) = N[C@H](C(=O)O)[C@H](O)[C@@H](O)c1ccc(O)c(OS(=O)(=O)O)c1; pTerphenylCO(4''-OnC5H11) = CCCCCOc1ccc(-c2ccc(-c3ccc(C(=O)*)cc3)cc2)cc1; Orn(4R-OH,5R-OH) = O=C([C@H](C[C@@H](O)[C@@H](O)N[*:3])N[*:1])[*:2]; hTyr(3S-OH,4S-OH) = N[C@H](C(=O)O)[C@H](O)[C@@H](O)c1ccc(O)cc1; Pro(3S-OH,4S-Me) = C[C@H]1CN[C@H](C(=O)O)[C@H]1O; X1 = CCCCCOc1ccc(-c2cc(-c3ccc(C(=O)*)cc3)no2)cc1; Gln(3R-OH) = NC(=O)C[C@@H](O)[C@H](N)C(=O)O; Hyp = O=C(O)[C@@H]1C[C@@H](O)CN1

Experiments:
Type in all cases: functional
[1] = Antifungal activity against Candida pulcherrima isolated from candidemia patient by AFST-EUCAST microdilution method; conditions: Metschnikowia pulcherrima
Candida dubliniensis = assay: Antifungal activity against Candida dubliniensis isolated from candidemia patient by AFST-EUCAST microdilution method
Kluyveromyces marxianus = assay: Antifungal activity against Candida kefyr isolated from candidemia patient by AFST-EUCAST microdilution method
Nakaseomyces glabratus = assay: Antifungal activity against Candida glabrata isolated from candidemia patient by AFST-EUCAST microdilution method
[Candida] intermedia = Antifungal activity against Candida intermedia isolated from candidemia patient by AFST-EUCAST microdilution method; conditions: Sungouiella intermedia
Candida tropicalis = assay: Antifungal activity against Candida tropicalis isolated from candidemia patient by AFST-EUCAST microdilution method
Clavispora lusitaniae = assay: Antifungal activity against Clavispora lusitaniae isolated from candidemia patient by AFST-EUCAST microdilution method
[2] = test system: Meyerozyma guilliermondii; assay: Antifungal activity against Candida guilliermondii isolated from candidemia patient by AFST-EUCAST microdilution method
Diutina rugosa = assay: Antifungal activity against Candida rugosa isolated from candidemia patient by AFST-EUCAST microdilution method
Yarrowia lipolytica = assay: Antifungal activity against Candida lipolytica isolated from candidemia patient by AFST-EUCAST microdilution method
Pichia kudriavzevii [3] = assay: Antifungal activity against Candida krusei isolated from candidemia patient by AFST-EUCAST microdilution method
Wickerhamomyces anomalus = assay: Antifungal activity against Candida pelliculosa isolated from candidemia patient by AFST-EUCAST microdilution method; conditions: Hansenula anomala
Candida parapsilosis [4] = assay: Antifungal activity against Candida parapsilosis isolated from candidemia patient by AFST-EUCAST microdilution method; conditions: Lodderomyces parapsilosis
Candida albicans = assay: Antifungal activity against Candida albicans isolated from candidemia patient by AFST-EUCAST microdilution method
Candida parapsilosis [5] = assay: Antifungal activity against Candida parapsilosis ATCC 22019 isolated from candidemia patient by AFST-EUCAST microdilution method; conditions: Lodderomyces parapsilosis
Summary of the method: (§1)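 Designated quality-control strain included on every testing occasion and run by the AFST-EUCAST broth microdilution reference procedure (EDef 7.1) alongside the clinical isolates. Its MICs were checked against the reference range for EUCAST-evaluated drugs. Pure standard compounds were used: azoles, amphotericin B, flucytosine and echinocandins.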

Pichia kudriavzevii [6] = assay: Antifungal activity against Candida krusei ATCC 6258 isolated from candidemia patient by AFST-EUCAST microdilution method; summary of the method: as §1

Structure (SMILES) | MIC [1] [µg/mL] | MIC (Candida dubliniensis) [µg/mL] | MIC (Kluyveromyces marxianus) [µg/mL] | MIC90 (Nakaseomyces glabratus) [µg/mL] | MIC ([Candida] intermedia) [µg/mL] | MIC90 (Candida tropicalis) [µg/mL] | MIC90 (Clavispora lusitaniae) [µg/mL] | MIC [2] [µg/mL] | MIC (Diutina rugosa) [µg/mL] | MIC (Yarrowia lipolytica) [µg/mL] | MIC90 (Pichia kudriavzevii [3]) [µg/mL] | MIC (Wickerhamomyces anomalus) [µg/mL] | MIC90 (Candida parapsilosis [4]) [µg/mL] | MIC90 (Candida albicans) [µg/mL] | MIC (Pichia kudriavzevii [3]) [µg/mL] | MIC (Candida parapsilosis [5]) [µg/mL] | MIC (Pichia kudriavzevii [6]) [µg/mL] | MIC (Candida albicans) [µg/mL] | further results
Nc1nc(=O)[nH]cc1F [FLUCYTOSINE] | 0.12 (≈ 0.93 µM) | 0.12 (≈ 0.93 µM) | 0.12 (≈ 0.93 µM) | 0.25 (≈ 1.94 µM) | 64 (≈ 496 µM) | 0.5 (≈ 3.87 µM) | 2 (≈ 15.5 µM) | 0.12 (≈ 0.93 µM) | 0.5 (≈ 3.87 µM) | 0.12 (≈ 0.93 µM) | 2 (≈ 15.5 µM) | 0.12 (≈ 0.93 µM) | 0.5 (≈ 3.87 µM) | 2 (≈ 15.5 µM) |  |  |  |  | 
OC(Cn1cncn1)(Cn1cncn1)c1ccc(F)cc1F [FLUCONAZOLE] |  | 0.12 (≈ 0.392 µM) | 0.12 (≈ 0.392 µM) | 16 (≈ 52.2 µM) | 1 (≈ 3.27 µM) | 2 (≈ 6.53 µM) | 4 (≈ 13.1 µM) |  | 2 (≈ 6.53 µM) |  | 32 (≈ 104 µM) | 2 (≈ 6.53 µM) | 4 (≈ 13.1 µM) | 0.5 (≈ 1.63 µM) | 32 (≈ 104 µM) |  |  |  | 
CC[C@H](C)C[C@H](C)CCCCCCCCC(=O)N[C@H]1C[C@@H](O)[C@@H](NCCN)NC(=O)[C@@H]2[C@@H](O)CCN2C(=O)[C@H]([C@H](O)CCN)NC(=O)[C@H]([C@H](O)[C@@H](O)c2ccc(O)cc2)NC(=O)[C@@H]2C[C@@H](O)CN2C(=O)[C@H]([C@@H](C)O)NC1=O [CASPOFUNGIN] | 0.03 (≈ 0.0274 µM) | 0.25 (≈ 0.229 µM) | 8 (≈ 7.32 µM) | 1 (≈ 0.915 µM) | 0.03 (≈ 0.0274 µM) | 0.25 (≈ 0.229 µM) | 1 (≈ 0.915 µM) | 1 (≈ 0.915 µM) | 0.25 (≈ 0.229 µM) | 0.12 (≈ 0.11 µM) | 0.12 (≈ 0.11 µM) | 0.03 (≈ 0.0274 µM) | 2 (≈ 1.83 µM) | 0.12 (≈ 0.11 µM) | 0.5 (≈ 0.457 µM) | 2 (≈ 1.83 µM) | 0.5 (≈ 0.457 µM) | 0.12 (≈ 0.11 µM) | 
C[C@@H](c1ncncc1F)[C@](O)(Cn1cncn1)c1ccc(F)cc1F [VORICONAZOLE] | 0.25 (≈ 0.716 µM) | 0.03 (≈ 0.0859 µM) | 4 (≈ 11.5 µM) | 0.5 (≈ 1.43 µM) | 0.06 (≈ 0.172 µM) | 0.12 (≈ 0.344 µM) | 0.5 (≈ 1.43 µM) | 0.06 (≈ 0.172 µM) | 0.01 (≈ 0.0286 µM) | 0.03 (≈ 0.0859 µM) | 1 (≈ 2.86 µM) | 0.12 (≈ 0.344 µM) | 0.06 (≈ 0.172 µM) | 0.03 (≈ 0.0859 µM) |  |  |  | 0.01 (≈ 0.0286 µM) | MIC (Candida parapsilosis [4]): 0.06 µg/mL (≈ 0.172 µM)
CCCCCOc1ccc(-c2cc(-c3ccc(C(=O)N[C@H]4C[C@@H](O)[C@@H](O)NC(=O)[C@@H]5[C@@H](O)[C@@H](C)CN5C(=O)[C@H]([C@H](O)CC(N)=O)NC(=O)[C@H]([C@H](O)[C@@H](O)c5ccc(O)c(OS(=O)(=O)O)c5)NC(=O)[C@@H]5C[C@@H](O)CN5C(=O)[C@H]([C@@H](C)O)NC4=O)cc3)no2)cc1 [MICAFUNGIN] (X1-[Orn(4R-OH,5R-OH)]T[Hyp][hTyr(3S-OH,4S-OH,3'-OSO3H)][Gln(3R-OH)][Pro(3S-OH,4S-Me)]; lactam 1-C) | 0.03 (≈ 0.0236 µM) | 0.03 (≈ 0.0236 µM) | 4 (≈ 3.15 µM) | 0.25 (≈ 0.197 µM) | 0.03 (≈ 0.0236 µM) | 0.12 (≈ 0.0945 µM) | 0.12 (≈ 0.0945 µM) | 0.25 (≈ 0.197 µM) | 0.03 (≈ 0.0236 µM) | 0.03 (≈ 0.0236 µM) | 0.12 (≈ 0.0945 µM) | 0.5 (≈ 0.394 µM) | 2 (≈ 1.57 µM) | 0.06 (≈ 0.0472 µM) |  | 0.5 (≈ 0.394 µM) | 0.5 (≈ 0.394 µM) |  | 
CC[C@@H]([C@H](C)O)n1ncn(-c2ccc(N3CCN(c4ccc(OC[C@@H]5CO[C@@](Cn6cncn6)(c6ccc(F)cc6F)C5)cc4)CC3)cc2)c1=O [POSACONAZOLE] | 0.03 (≈ 0.0428 µM) | 0.01 (≈ 0.0143 µM) | 0.25 (≈ 0.357 µM) | 0.25 (≈ 0.357 µM) | 0.25 (≈ 0.357 µM) | 0.12 (≈ 0.171 µM) | 0.03 (≈ 0.0428 µM) | 0.12 (≈ 0.171 µM) | 0.03 (≈ 0.0428 µM) | 0.03 (≈ 0.0428 µM) | 0.5 (≈ 0.713 µM) | 0.03 (≈ 0.0428 µM) | 0.12 (≈ 0.171 µM) | 0.12 (≈ 0.171 µM) |  |  |  |  | MIC (Clavispora lusitaniae): 0.03 µg/mL (≈ 0.0428 µM)
C[C@@H]1[C@H](O)[C@@H](C)/C=C/C=C/C=C/C=C/C=C/C=C/C=C/[C@H](O[C@@H]2O[C@H](C)[C@@H](O)[C@H](N)[C@@H]2O)C[C@@H]2O[C@](O)(C[C@@H](O)C[C@@H](O)[C@H](O)CC[C@@H](O)C[C@@H](O)CC(=O)O[C@H]1C)C[C@H](O)[C@H]2C(=O)O [AMPHOTERICIN B] | 0.12 (≈ 0.13 µM) | 0.06 (≈ 0.0649 µM) | 0.5 (≈ 0.541 µM) | 0.5 (≈ 0.541 µM) | 0.5 (≈ 0.541 µM) | 0.25 (≈ 0.271 µM) | 4 (≈ 4.33 µM) | 0.5 (≈ 0.541 µM) | 0.12 (≈ 0.13 µM) | 1 (≈ 1.08 µM) | 0.25 (≈ 0.271 µM) | 0.25 (≈ 0.271 µM) | 0.25 (≈ 0.271 µM) | 0.12 (≈ 0.13 µM) | 0.25 (≈ 0.271 µM) |  |  | 0.12 (≈ 0.13 µM) | MIC (Nakaseomyces glabratus): 0.5 µg/mL (≈ 0.541 µM); MIC (Candida tropicalis): 0.25 µg/mL (≈ 0.271 µM)
CCCCCOc1ccc(-c2ccc(-c3ccc(C(=O)N[C@H]4C[C@@H](O)[C@@H](O)NC(=O)[C@@H]5[C@@H](O)[C@@H](C)CN5C(=O)[C@H]([C@@H](C)O)NC(=O)[C@H]([C@H](O)[C@@H](O)c5ccc(O)cc5)NC(=O)[C@@H]5C[C@@H](O)CN5C(=O)[C@H]([C@@H](C)O)NC4=O)cc3)cc2)cc1 [ANIDULAFUNGIN] ({pTerphenylCO(4''-OnC5H11)}-[Orn(4R-OH,5R-OH)]T[Hyp][hTyr(3S-OH,4S-OH)]T[Pro(3S-OH,4S-Me)]; lactam 1-C) | 0.03 (≈ 0.0263 µM) | 0.03 (≈ 0.0263 µM) | 16 (≈ 14 µM) | 0.12 (≈ 0.105 µM) | 0.03 (≈ 0.0263 µM) | 0.25 (≈ 0.219 µM) | 1 (≈ 0.877 µM) | 0.5 (≈ 0.438 µM) | 0.12 (≈ 0.105 µM) | 0.03 (≈ 0.0263 µM) | 0.06 (≈ 0.0526 µM) | 1 (≈ 0.877 µM) | 2 (≈ 1.75 µM) | 0.12 (≈ 0.105 µM) |  | 0.5 (≈ 0.438 µM) | 0.25 (≈ 0.219 µM) |  | 
CCC(C)n1ncn(-c2ccc(N3CCN(c4ccc(OCC5COC(Cn6cncn6)(c6ccc(Cl)cc6Cl)O5)cc4)CC3)cc2)c1=O (configuration not stated) [ITRACONAZOLE] | 0.12 (≈ 0.17 µM) | 0.06 (≈ 0.085 µM) | 0.25 (≈ 0.354 µM) | 0.5 (≈ 0.709 µM) | 0.12 (≈ 0.17 µM) | 0.12 (≈ 0.17 µM) | 0.25 (≈ 0.354 µM) | 1 (≈ 1.42 µM) | 0.03 (≈ 0.0425 µM) | 0.12 (≈ 0.17 µM) | 0.12 (≈ 0.17 µM) | 0.25 (≈ 0.354 µM) | 0.12 (≈ 0.17 µM) | 0.5 (≈ 0.709 µM) | 0.12 (≈ 0.17 µM) |  |  |  | MIC (Nakaseomyces glabratus): 0.5 µg/mL (≈ 0.709 µM); MIC (Candida tropicalis): 0.12 µg/mL (≈ 0.17 µM)
